{"data": "Assay results of several laboratories", "target": "Serine/threonine-protein kinase STK11 (STK11, Homo sapiens, UniProt Q15831)", "Sequence (Q15831 1-433, as in one of the studies)": "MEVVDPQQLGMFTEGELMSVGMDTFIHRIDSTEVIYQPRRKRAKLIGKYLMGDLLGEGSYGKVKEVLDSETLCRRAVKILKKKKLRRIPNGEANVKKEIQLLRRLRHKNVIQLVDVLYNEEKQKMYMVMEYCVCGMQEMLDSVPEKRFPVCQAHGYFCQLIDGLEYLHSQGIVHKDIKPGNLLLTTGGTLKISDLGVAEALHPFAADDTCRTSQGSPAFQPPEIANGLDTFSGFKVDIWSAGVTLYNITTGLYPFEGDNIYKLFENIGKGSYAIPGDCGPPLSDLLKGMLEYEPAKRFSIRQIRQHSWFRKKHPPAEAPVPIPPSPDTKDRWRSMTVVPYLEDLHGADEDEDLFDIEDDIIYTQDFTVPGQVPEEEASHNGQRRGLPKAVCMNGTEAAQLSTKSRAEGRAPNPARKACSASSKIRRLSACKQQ", "note": "Protocols differ between the studies behind these lines."}
{"Structure (SMILES)": "Cc1nn(C)cc1-c1nc2c(N3CCN(Cc4ccc(Cl)cc4)CC3)c(Cl)cnc2[nH]1", "read-out": "binding", "technique": "competition with immobilised ligand", "concentration": "1 µM", "measurement": "remaining binding", "result": "100%"}
{"Structure (SMILES)": "Cn1cncc1[C@@](O)(COc1ccc(C#N)cc1-c1ccc(OC(F)(F)F)cc1)c1ccc(C#N)cc1", "read-out": "cell-free assay", "technique": "competition with immobilised ligand", "concentration": "1 µM", "measurement": "remaining binding", "result": "100%"}
{"Structure (SMILES)": "CC(C)(C)c1cc(C=C(C#N)C#N)cc(Br)c1O", "read-out": "enzyme activity", "mode": "inhibitor", "concentration": "0.5 µM", "measurement": "remaining activity", "result": "85.2%"}
{"Structure (SMILES)": "COc1cc(Nc2ncc(F)c(Nc3ccc4c(n3)NC(=O)C(C)(C)O4)n2)cc(OC)c1OC", "read-out": "binding", "concentration": "10 µM", "measurement": "inhibition", "result": "0%"}
{"Structure (SMILES)": "N#CC1(c2ccccn2)CCN(Cc2cc(C(=O)O)c(=O)n3ccccc23)CC1", "read-out": "cell-free assay", "technique": "competition with immobilised ligand", "concentration": "1 µM", "measurement": "remaining binding", "result": "100%"}
{"Structure (SMILES)": "Nc1ncc(-c2nc(N3CCOCC3)nc(N3CCOCC3)n2)c(C(F)F)n1", "read-out": "binding", "technique": "competition with immobilised ligand", "concentration": "10 µM", "measurement": "remaining binding", "result": "91%"}
{"Structure (SMILES)": "O=c1[nH]c2ccccc2n1C1CCN(Cc2ccc(-c3[nH]c4cc5ncnc5cc4nc3-c3ccccc3)cc2)CC1", "read-out": "cell-free assay", "concentration": "0.5 µM", "measurement": "remaining signal", "result": "95.6%"}
{"Structure (SMILES)": "COc1ncccc1-c1cnn2ccc(N3CCN(C(=O)OC(C)C)CC3)nc12", "read-out": "binding", "technique": "competition with immobilised ligand", "concentration": "1 µM", "measurement": "remaining binding", "result": "9.7%"}
